In ChEMBL document CHEMBL4196116, “3-Aryl-1,2,4-oxadiazole Derivatives Active Against Human Rhinovirus” (ACS Med Chem Lett, 2018):

Experiments:
[1] = Metabolic stability in human liver microsomes assessed as parent compound remaining at 1 uM after 30 mins in presence of NADPH by LC/MS/MS analysis; type: ADME, microsome; settings: read-out: Stability
Method in brief: (§1)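 Phase I metabolic stability in rat or human liver microsomes, reported as % parent remaining after 30 min. Buspirone serves as reference. Values are mean ± SD of at least three independent experiments.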

[2] = Metabolic stability in rat liver microsomes assessed as parent compound remaining at 1 uM after 30 mins in presence of NADPH by LC/MS/MS analysis; type: ADME, microsome; settings: read-out: Stability; method in brief: as §1
[3] = Cytotoxicity against human H1HeLa cells assessed as reduction in cell viability after 3 days by MTT assay; type: cell-based, H1-HeLa
rhinovirus A21 = assay: Antiviral activity against Human rhinovirus A21 infected in human H1HeLa cells assessed as inhibition of viral replication after 3 days by MTT assay; type: functional, organism-based; settings: Rhinovirus A, H1-HeLa, 72 h
Method in brief: (§2)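 Anti-rhinovirus EC50 against hRV-B14, -A21 and -A71 determined in H1HeLa cells. Read-out is MTT cell viability. EC50 is the concentration that inhibits viral replication by 50%. Pleconaril serves as reference.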

rhinovirus B14 = assay: Antiviral activity against Human rhinovirus B14 infected in human H1HeLa cells assessed as inhibition of viral replication after 3 days by MTT assay; type: functional, organism-based; settings: Rhinovirus B, H1-HeLa, 72 h; method in brief: as §2
[4] = Antiviral activity against Human rhinovirus A71 infected in human H1HeLa cells assessed as inhibition of viral replication after 3 days by MTT assay; type: functional, cell-based; settings: Rhinovirus A, H1-HeLa, 72 h; method in brief: as §2
[5] = Terminal half life in Sprague-Dawley rat at 5 mg/kg, iv by LC/MS/MS analysis; type: ADME, organism-based; settings: in vivo, read-out: beta t1/2 (converted)
Method in brief: (§3)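 Male Sprague–Dawley rats, n = 3, given 5 mg·kg–1 intravenously or 10 mg·kg–1 orally. Plasma deproteinized in acetonitrile and assayed by LC–MS/MS. Parameters derived from concentration–time data by noncompartmental analysis. Values reported as mean ± standard deviation.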

[6] = AUC (infinity) in Sprague-Dawley rat at 5 mg/kg, iv by LC/MS/MS analysis; type: ADME, organism-based; design: dose 5 mg/kg, route intravenous, time infinity; settings: in vivo; method in brief: as §3
[7] = Terminal half life in Sprague-Dawley rat at 10 mg/kg, po by LC/MS/MS analysis; type: ADME, organism-based; settings: in vivo, read-out: beta t1/2 (converted); method in brief: as §3
[8] = Clearance in Sprague-Dawley rat at 5 mg/kg, iv by LC/MS/MS analysis; type: ADME, organism-based; settings: in vivo; method in brief: as §3
[9] = AUCt in Sprague-Dawley rat at 5 mg/kg, iv by LC/MS/MS analysis; type: ADME, organism-based; settings: in vivo; method in brief: as §3
[10] = Cmax in Sprague-Dawley rat at 10 mg/kg, po by LC/MS/MS analysis; type: ADME, organism-based; design: dose 10 mg/kg, route oral; settings: in vivo; method in brief: as §3
[11] = AUCt in Sprague-Dawley rat at 10 mg/kg, po by LC/MS/MS analysis; type: ADME, organism-based; settings: in vivo; method in brief: as §3
[12] = AUC (infinity) in Sprague-Dawley rat at 10 mg/kg, po by LC/MS/MS analysis; type: ADME, organism-based; design: dose 10 mg/kg, time infinity, route oral; settings: in vivo; method in brief: as §3
[13] = Volume of distribution at steady state in Sprague-Dawley rat at 5 mg/kg, iv by LC/MS/MS analysis; type: ADME, organism-based; settings: in vivo, read-out: Vdss; method in brief: as §3
[14] = Oral bioavailability in Sprague-Dawley rat at 10 mg/kg by LC/MS/MS analysis; type: ADME, organism-based; settings: in vivo; method in brief: as §3
[15] = Tmax in Sprague-Dawley rat at 10 mg/kg, po by LC/MS/MS analysis; type: ADME, organism-based; settings: in vivo; method in brief: as §3

Row | SMILES | CC50 at 72 h [3] [nM] | EC50 (rhinovirus A21) [nM] | EC50 (rhinovirus B14) [nM] | EC50 [4] [nM] | also measured
1 | O=C1CC2(CCCC2)CC(=O)N1CCCCN1CCN(c2ncccn2)CC1 [BUSPIRONE] |  |  |  |  | remaining at 0.5 h, 1 µM [1]: 3.5%; remaining at 0.5 h, 1 µM [2]: 0.1%
2 | Cc1cc(-c2noc(C(C)C)n2)cc(C)c1Oc1ccnc(C(=O)N(C)C)c1 | 1800 | > 1800 | > 1800 | > 1800 | 
3 | CNC(=O)c1cc(Oc2ccc(-c3noc(C(F)(F)F)n3)cc2)ccn1 | 35000 | > 35000 | 9300 | 1600 | 
4 | CNC(=O)c1cc(Oc2ccc(-c3noc(C(C)C)n3)cc2C)ccn1 | 8900 | 29 | 73 | 2.5 | remaining at 0.5 h, 1 µM [1]: 9.9%; remaining at 0.5 h, 1 µM [2]: 35.1%
5 | CNC(=O)c1cc(Oc2ccc3c(C)c(C(=O)OC(C)C)sc3c2)ccn1 |  |  |  |  | remaining at 0.5 h, 1 µM [1]: 42.7%; remaining at 0.5 h, 1 µM [2]: 1%
6 | CNC(=O)c1cc(Oc2ccc3c(C)c(-c4noc(C)n4)sc3c2)ccn1 | > 100000 | 59 | 650 | 61 | 
7 | CNC(=O)c1cc(Oc2cccc(-c3noc(COC)n3)c2)ccn1 | > 100000 | 40300 | > 100000 | 2000 | 
8 | Cc1cc(CCCOc2c(C)cc(-c3noc(C(F)(F)F)n3)cc2C)on1 [PLECONARIL] |  |  | 92 | 9.4 | 
9 | CNC(=O)c1cc(Oc2c(C)cc(-c3noc(C(C)C)n3)cc2C)ccn1 | 7400 | 69 | 300 | 11 | remaining at 0.5 h, 1 µM [1]: 61.1%; remaining at 0.5 h, 1 µM [2]: 37.1%
10 | CNC(=O)c1cc(Oc2ccc(-c3noc(COC)n3)cc2)ccn1 | 63400 | 2100 | 8300 | 1700 | 
11 | CNC(=O)c1cc(Oc2ccc(-c3noc(C(C)C)n3)cc2)ccn1 | 16100 | 380 | 73 | 34 | 
12 | Cc1cc(-c2noc(C(C)C)n2)ccc1Oc1ccnc(C(=O)N(C)C)c1 | 1400 | > 1400 | 490 | > 1400 | 
13 | CNC(=O)c1cc(Oc2ccc(-c3noc(CC(C)C)n3)cc2)ccn1 | 23400 | 2200 | > 23400 | 340 | 
14 | CNC(=O)c1cc(Oc2ccc(-c3noc(C(C)C)n3)nc2)ccn1 | > 100000 | 39100 | 11500 | 6700 | 
15 | CNC(=O)c1cc(Oc2ccc3c(C)c(-c4noc(C(F)(F)F)n4)sc3c2)ccn1 | > 100000 | 990 | 2000 | 300 | 
16 | CC(C)c1nc(-c2ccc(Oc3ccnc(C(=O)N(C)C)c3)cc2)no1 | 9000 | > 9000 | 280 | > 9000 | 
17 | CCc1nc(-c2ccc(Oc3ccnc(C(=O)NC)c3)cc2)no1 | 43700 | 130 | 1100 | 31 | 
18 | CNC(=O)c1cc(Oc2ccc(-c3noc(C)n3)cc2)ccn1 | > 100000 | 8700 | 33700 | 1600 | 
19 | CNC(=O)c1cc(Oc2cccc(-c3noc(CC(C)C)n3)c2)ccn1 | 19100 | 2700 | > 19100 | 370 | 
20 | CNC(=O)c1cc(Oc2ccc(-c3noc(C4CC4)n3)cc2C)ccn1 | 20000 | 400 | 340 | 12 | 
21 | CNC(=O)c1cc(Oc2ccc(-c3noc(C4CC4)n3)cc2)ccn1 | 32300 | 400 | 520 | 50 | 
22 | CNC(=O)c1cc(Oc2ccc(-c3noc(C(C)C)n3)c(C)c2)ccn1 | 30500 | 22 | 66 | 3.7 | half-life [5]: 4.6 h; AUC(0-inf) [6]: 31800 ng·h/mL; half-life [7]: 3.2 h; clearance [8]: 2.63 mL/min/kg; AUC(0-t) [9]: 31300 ng·h/mL; Cmax [10]: 3900 ng/mL; remaining at 0.5 h, 1 µM [1]: 40.7%; remaining at 0.5 h, 1 µM [2]: 59.6%; AUC(0-t) [11]: 17400 ng·h/mL; AUC(0-inf) [12]: 17400 ng·h/mL; Vd [13]: 0.611 L/kg; bioavailability [14]: 27.8%; Tmax [15]: 2.7 h
23 | CCc1nc(-c2ccc(Oc3ccnc(C(=O)NC)c3)c(C)c2)no1 | 25200 | 230 | 390 | 3.9 | 
24 | CNC(=O)c1cc(Oc2ccc3c(C)c(-c4noc(C(C)C)n4)sc3c2)ccn1 | 5500 | 300 | 73 | 13 | remaining at 0.5 h, 1 µM [1]: 69.8%; remaining at 0.5 h, 1 µM [2]: 99.2%
25 | CCc1nc(-c2sc3cc(Oc4ccnc(C(=O)NC)c4)ccc3c2C)no1 | 5200 | 77 | 430 | 14 | 
26 | CNC(=O)c1cc(Oc2cccc(-c3noc(C(C)C)n3)c2)ccn1 | 54200 | 2100 | 12800 | 150 | 
27 | CNC(=O)c1cc(Oc2ccc3c(C)c(-c4noc(C5CC5)n4)sc3c2)ccn1 | 6800 | 60 | 470 | 31 | 
28 | CNC(=O)c1cc(Oc2ccc3cc(-c4noc(C)n4)ccc3c2)ccn1 | 6900 | 110 | 1700 | 8.4 | 
